From ChEMBL document CHEMBL2021791, “Synthesis, structure-activity relationships and biological evaluation of caudatin derivatives as novel anti-hepatitis B virus agents” (Bioorg Med Chem, 2012) come the findings set out here.

The subject of series [1] is Hepatitis B virus. Nature of the series: Selectivity ratio of CC50 for human HepG2(2.2.15) cells to IC50 for Hepatitis B virus infected in human HepG2.2.15 cells assessed as suppression of HBsAg secretion. Format: cell-based. The settings on record: read-out: Ratio CC50/IC50. The gist of the method: (§1)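 The selectivity index was calculated as CC50/IC50. CC50 is MTT cytotoxicity in HepG2 2.2.15 cells. No index was given where a value could not be obtained.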

Series [2] deals with Hepatitis B virus. Nature of the series: Selectivity ratio of CC50 for human HepG2(2.2.15) cells to IC50 for Hepatitis B virus infected in human HepG2(2.2.15) cells assessed as inhibition of viral replication. Format: cell-based. The settings on record: read-out: Ratio CC50/IC50. In a few lines: as §1
Series [3] concerns Hepatitis B virus. The experiment in a line: Antiviral activity against Hepatitis B virus infected in human HepG2(2.2.15) cells assessed as suppression of HBsAg secretion by ELISA. Format: functional, organism-based. Background: ELISA stands for enzyme-linked immunosorbent assay.
Series [4] deals with Hepatitis B virus. The experiment in a line: Antiviral activity against Hepatitis B virus infected in human HepG2(2.2.15) cells assessed as inhibition of viral DNA replication by RT-PCR analysis. Format: functional, organism-based.
Series [5] concerns Hepatitis B virus. The experiment in a line: Selectivity ratio of CC50 for human HepG2(2.2.15) cells to IC50 for Hepatitis B virus infected in human HepG2(2.2.15) cells assessed as suppression of HBeAg secretion. Type of series: cell-based. The settings on record: read-out: Ratio CC50/IC50. The gist of the method: as §1
Series [6] deals with Hepatitis B virus. The experiment in a line: Antiviral activity against Hepatitis B virus infected in human HepG2(2.2.15) cells assessed as suppression of HbeAg secretion by ELISA. Type of series: functional, organism-based.
Series [7] in a line: Cytotoxicity against human HepG2(2.2.15) cells by MTT assay. Type of series: cell-based. In a few lines:
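HepG2 2.2.15 cells were exposed to compounds and viability was read by a modified MTT method. CC50 is the concentration giving 50% cytotoxicity. Values are means of at least two experiments.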
On the technique in general: Formazan colour is commonly taken as a measure of viable cells.

Broadly, the IC50 is the concentration at which inhibition is half-maximal. In general, CC50 refers to the concentration that lowers cell viability or growth by half. Read a high CC50 as better tolerance by the cells. On to `CC(=O)[C@]1(O)CC[C@@]2(O)[C@]1(C)[C@H](OC(=O)/C=C(\C)C(C)C)C[C@@H]1[C@@]3(C)CC[C@H](OC(=O)/C=C/n4ccnc4)CC3=CC[C@]12O`, for which the selectivity ratio in the series with Hepatitis B virus [1] was above 78; in the series with Hepatitis B virus [2] it was above 195; in the series with Hepatitis B virus [5], above 111. The values for the IC50 in the series on Hepatitis B virus [3], in the series with Hepatitis B virus [4] and with Hepatitis B virus [6] were 18.7 µM, 7.48 µM and 13.2 µM, respectively. In addition, the CC50 in series [7] (HepG2(2.2.15) cells) was above 1460 µM.

With `CC(=O)[C@]1(O)CC[C@@]2(O)[C@]1(C)[C@H](OC(=O)/C=C(\C)C(C)C)C[C@@H]1[C@@]3(C)CC[C@H](OC(=O)C(C#N)=C(C)C)CC3=CC[C@]12O`, the selectivity ratio worked out at 3.3 in the series on Hepatitis B virus [1], 14.8 in the series on Hepatitis B virus [2] and 2 with Hepatitis B virus [5]. Moreover, the IC50 worked out at 136 µM in the series with Hepatitis B virus [3], 30.6 µM with Hepatitis B virus [4] and 221 µM in the series on Hepatitis B virus [6]. Further, half-maximal cytotoxicity in series [7] (HepG2(2.2.15) cells) (CC50) was put at 452 µM.

As to `CC(=O)[C@]1(O)CC[C@@]2(O)[C@]1(C)[C@H](OC(=O)/C=C(\C)C(C)C)C[C@@H]1[C@@]3(C)CC[C@H](OC(=O)COc4ccccc4)CC3=CC[C@]12O`, the figures for the selectivity ratio with Hepatitis B virus [1], with Hepatitis B virus [2] and in the series on Hepatitis B virus [5] were 4.2, 7.8 and 3.3, respectively. Further, the values for the IC50 in the series on Hepatitis B virus [3], in the series on Hepatitis B virus [4] and with Hepatitis B virus [6] were 76.7 µM, 41 µM and 96.1 µM, respectively. In series [7] (HepG2(2.2.15) cells), this compound had a CC50 of 319 µM.

With `CC(=O)N1CCC(C(=O)O[C@H]2CC[C@@]3(C)C(=CC[C@]4(O)[C@@H]3C[C@@H](OC(=O)/C=C(\C)C(C)C)[C@@]3(C)[C@]4(O)CC[C@@]3(O)C(C)=O)C2)CC1`, the selectivity ratio was 1.1 in the series with Hepatitis B virus [2] and above 1 with Hepatitis B virus [5]. Further, the half-maximal inhibitory concentration (IC50) with Hepatitis B virus [3] was 93.2 µM; in the series on Hepatitis B virus [4], 54.8 µM; in the series on Hepatitis B virus [6], below 62.1 µM. Besides, the CC50 in series [7] (HepG2(2.2.15) cells) turned out to be 62.1 µM.

`CC(=O)[C@]1(O)CC[C@@]2(O)[C@]1(C)[C@H](OC(=O)/C=C(\C)C(C)C)C[C@@H]1[C@@]3(C)CC[C@H](OC(=O)c4cccnc4)CC3=CC[C@]12OC(=O)c1cccnc1`: the values for the selectivity ratio with Hepatitis B virus [1], with Hepatitis B virus [2] and in the series with Hepatitis B virus [5] were 1.8, 3.6 and 1.7, respectively. The IC50 in the series with Hepatitis B virus [3] turned out to be 199 µM; in the series with Hepatitis B virus [4] it was 97 µM; with Hepatitis B virus [6], 204 µM. In series [7] (HepG2(2.2.15) cells), this compound gave a CC50 of 350 µM.

As for `CC(=O)[C@]1(O)CC[C@@]2(O)[C@]1(C)[C@H](OC(=O)/C=C(\C)C(C)C)C[C@@H]1[C@@]3(C)CC[C@H](O)CC3=CC[C@]12O` [CAUDATIN], the selectivity ratio is 1.7 in the series with Hepatitis B virus [1], 6 in the series on Hepatitis B virus [2] and below 1.3 with Hepatitis B virus [5]. Moreover, the results for the IC50 in the series with Hepatitis B virus [3], with Hepatitis B virus [4] and in the series with Hepatitis B virus [6] were 143 µM, 40.6 µM and above 183 µM, respectively. This compound showed a CC50 in series [7] (hepg2 2.2.15) of 245 µM.

Regarding `C[C@H](Cn1cnc2c(N)ncnc21)OCP(=O)(O)O` [TENOFOVIR ANHYDROUS], the values for the selectivity ratio with Hepatitis B virus [1], in the series on Hepatitis B virus [2] and with Hepatitis B virus [5] were above 1.3, above 2360 and above 1.5, respectively. The IC50 stood at 1450 µM in the series on Hepatitis B virus [3], 0.77 µM in the series with Hepatitis B virus [4] and 1240 µM in the series on Hepatitis B virus [6]. In addition, in series [7] (HepG2(2.2.15) cells), the 50% cytotoxic concentration (CC50) is above 1820 µM.

`CC(=O)[C@]1(O)CC[C@@]2(O)[C@]1(C)[C@H](OC(=O)/C=C(\C)C(C)C)C[C@@H]1[C@@]3(C)CC[C@H](OC(=O)COCC(=O)O)CC3=CC[C@]12O`: the selectivity ratio came to 1.7 with Hepatitis B virus [2] and 2.4 with Hepatitis B virus [5]. Moreover, the figures for the 50% inhibitory concentration (IC50) with Hepatitis B virus [3], with Hepatitis B virus [4] and with Hepatitis B virus [6] were 524 µM, 164 µM and 115 µM, respectively. This compound came in with a CC50 in series [7] (HepG2(2.2.15) cells) of 274 µM.

Consider `CC(=O)[C@]1(O)CC[C@@]2(O)[C@]1(C)[C@H](OC(=O)/C=C(\C)C(C)C)C[C@@H]1[C@@]3(C)CC[C@H](OC(=O)c4cnccn4)CC3=CC[C@]12O`, for which the selectivity ratio with Hepatitis B virus [2] was 1.3; with Hepatitis B virus [5] it was above 1.2. Moreover, the figures for the IC50 in the series on Hepatitis B virus [3], in the series with Hepatitis B virus [4] and in the series on Hepatitis B virus [6] were 95.5 µM, 47.9 µM and below 50.3 µM, respectively. The same compound registered a CC50 in series [7] (HepG2(2.2.15) cells) of 61.3 µM.

As to `CC(=O)[C@]1(OC(=O)c2cccnc2)CC[C@@]2(O)[C@]1(C)[C@H](OC(=O)/C=C(\C)C(C)C)C[C@@H]1[C@@]3(C)CC[C@H](OC(=O)c4cccnc4)CC3=CC[C@]12O`, the selectivity ratio is above 6.7 in the series on Hepatitis B virus [1], above 24.4 in the series on Hepatitis B virus [2] and above 2.4 in the series on Hepatitis B virus [5]. For the same compound, the IC50 stood at 90 µM in the series on Hepatitis B virus [3], 24.7 µM with Hepatitis B virus [4] and 135 µM in the series on Hepatitis B virus [6]. Besides, half-maximal cytotoxicity in series [7] (HepG2(2.2.15) cells) (CC50) was put at 602 µM.

Take `CC(=O)[C@]1(O)CC[C@@]2(O)[C@]1(C)[C@H](OC(=O)/C=C(\C)C(C)C)C[C@@H]1[C@@]3(C)CC[C@H](OC(=O)c4cc5ccccc5[nH]4)CC3=CC[C@]12O`: the selectivity ratio in the series on Hepatitis B virus [1] amounted to 1.7; in the series on Hepatitis B virus [2], 10.1; in the series on Hepatitis B virus [5], 1.1. Moreover, the values for the IC50 in the series with Hepatitis B virus [3], in the series with Hepatitis B virus [4] and with Hepatitis B virus [6] were 21.7 µM, 3.63 µM and 33.7 µM, respectively. Further, the midpoint of cytotoxicity in series [7] (HepG2(2.2.15) cells), the CC50, lay at 36.7 µM.

Consider `CC(=O)[C@]1(OC(=O)/C=C/c2ccc3c(c2)OCO3)CC[C@@]2(O)[C@]1(C)[C@H](OC(=O)/C=C(\C)C(C)C)C[C@@H]1[C@@]3(C)CC[C@H](OC(=O)/C=C/c4ccc5c(c4)OCO5)CC3=CC[C@]12O`, for which the selectivity ratio with Hepatitis B virus [1] is above 1.8; with Hepatitis B virus [5] it was above 2.5. The IC50 is 575 µM with Hepatitis B virus [3], above 201 µM in the series on Hepatitis B virus [4] and 407 µM in the series with Hepatitis B virus [6]. Further, the CC50 in series [7] (HepG2(2.2.15) cells) is above 1020 µM.

Turning to `CC(=O)[C@]1(O)CC[C@@]2(O)[C@]1(C)[C@H](OC(=O)/C=C(\C)C(C)C)C[C@@H]1[C@@]3(C)CC[C@H](O)C[C@@]34O[C@H]4C[C@]12O`, the selectivity ratio with Hepatitis B virus [1] and in the series on Hepatitis B virus [2] was 1.2 throughout. Also, the IC50 in the series with Hepatitis B virus [3] was found to be 189 µM; in the series on Hepatitis B virus [4], 184 µM; in the series with Hepatitis B virus [6], 1140 µM. This compound gave a CC50 in series [7] (HepG2(2.2.15) cells) of 226 µM.
